What was measured:
[1] = system: ALR1; assay: Inhibition of Wistar rat kidney ALR1 assessed as reduction in NADPH consumption using sodium D-glucuronate as substrate at 100 uM incubated for 1 min and measured up to 4 mins by spectrophotometric analysis relative to control; type: tissue-based; settings: rat kidney ALR1 (aldehyde reductase) enzyme, probe sodium D-glucuronate
Method in brief: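 Enzyme: ALR1 isolated from rat kidneys. Activity was followed spectrophotometrically as NADPH consumption at 340 nm and expressed as decrease in O.D./s/mg protein. Inhibition is given as % of enzyme inhibition at 100 μM inhibitor.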

[2] = Inhibition of Wistar rat lens ALR2 assessed as reduction in NADPH consumption using D,L-glyceraldehyde as substrate incubated for 1 min and measured up to 4 mins by spectrophotometric analysis; type: tissue-based
Method in brief: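 ALR2 was isolated from rat eye lenses and assayed for reduction of D,L-glyceraldehyde. NADPH consumption was read spectrophotometrically at 340 nm, with activity expressed as decrease in O.D./s/mg protein. The IC50 was derived from inhibition of this activity.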

[3] = species: Rattus norvegicus; assay: Potency index, ratio of IC50 of OTI-6 to IC50 of compound for inhibition of Wistar rat lens ALR2 assessed as reduction in NADPH consumption using D,L-glyceraldehyde as substrate incubated for 1 min and measured up to 4 mins by spectrophotometric analysis; type: tissue-based
[4] = species: Rattus norvegicus; assay: Selectivity index, ratio of IC50 for Wistar rat kidney ALR1 to IC50 for Wistar rat lens ALR2
Method in brief: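 Selectivity factor S_F = IC50(ALR1)/IC50(ALR2). ALR1 came from rat kidneys and ALR2 from rat eye lenses with D,L-glyceraldehyde as substrate. Both were assayed spectrophotometrically by NADPH consumption at 340 nm.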

[5] = Inhibition of Wistar rat kidney ALR1 assessed as reduction in NADPH consumption using sodium D-glucuronate as substrate incubated for 1 min and measured up to 4 mins by spectrophotometric analysis; type: tissue-based
Method in brief: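 Aldehyde reductase (ALR1) was isolated from rat kidneys. Activity was monitored spectrophotometrically by NADPH consumption at 340 nm, expressed as decrease in O.D./s/mg protein. The IC50 was determined from inhibition of this activity.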

Row | Structure (SMILES) | inhibition at 4 min, 100 µM [1] | IC50 [2] | pIC50 [2] | Ratio IC50 [3] | Ratio IC50 [4] | IC50 [5]
1 | O=C(O)Cn1c2ccccc2c2nn(Cc3ccccc3CO)c(=O)nc21 | 33% | 241 nM | 6.61 | 2 | > 410 | > 100000 nM
2 | O=C(O)Cn1c2ccccc2c2nn(Cc3ccccc3)c(=O)nc21 | 38% | 434 nM | 6.36 | – | > 230 | > 100000 nM
3 | N#Cc1ccccc1Cn1nc2c3ccccc3n(CC(=O)O)c2nc1=O | 51% | 76 nM | 7.12 | – | > 1330 | > 100000 nM
4 | NC(=O)c1ccccc1Cn1nc2c3ccccc3n(CC(=O)O)c2nc1=O | 50% | 236 nM | 6.63 | 2 | > 424 | > 100000 nM
5 | O=C(O)Cn1c2ccccc2c2nn(Cc3ccccc3C(=O)O)c(=O)nc21 | 62% | 139 nM | 6.86 | – | 424 | 59000 nM

Source: ChEMBL document CHEMBL4673344, “Novel substituted N-benzyl(oxotriazinoindole) inhibitors of aldose reductase exploiting ALR2 unoccupied interactive pocket” (Bioorg Med Chem, 2021)
